Source: ChEMBL document CHEMBL1649299, “Eradication of intracellular Salmonella enterica serovar Typhimurium with a small-molecule, host cell-directed agent” (Antimicrob Agents Chemother, 2009)
Active and inactive are the calls of the source.

Columns and labels:
Salmonella typhimurium [1] = test: Antimicrobial activity against Salmonella enterica serovar Typhimurium ATCC 14028 infected in mouse RAW264.7 cells assessed as reduction of bacterial survival at 1 uM after 2 hrs relative to control; format: functional, Salmonella enterica subsp. enterica serovar Typhimurium
Summary of the method: (§1)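 RAW264.7 cells were seeded at 5.0 × 10^5 cells/well for 12–16 h. Log-phase bacteria (1:33 subculture, 3 h in LB, 37°C) were added at MOI 25 for 30 min. Extracellular bacteria were killed with 100 μg/ml gentamicin for 1 h, then washed off. Cells were treated in medium with 10% FBS and 10 μg/ml gentamicin (DMSO 0.1% final) and lysed with 0.1% Triton X-100. CFU were counted on LB agar after 16 h at 37°C.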

Salmonella typhimurium [2] = test: Antimicrobial activity against Salmonella enterica serovar Typhimurium ATCC 14028 infected in mouse RAW264.7 cells assessed as reduction in bacterial load at 1 uM after 8 hrs by immunofluorescent staining; format: functional, Salmonella enterica subsp. enterica serovar Typhimurium; design: scale not given: the % may be the effect or the level left
Summary of the method: (§2)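 RAW264.7 cells were fixed in 4% formaldehyde for 20 min at 25°C, permeabilized with 0.5% Triton X-100, and blocked overnight in 3% BSA. Staining used primary antibody (anti-LC3 for autophagosomes) for 1 h, then fluorescent secondary antibody for 1 h, with DAPI for nuclei. Slides were read by wide-field or confocal microscopy. For colocalization, only bacteria in direct contact with autophagosomes in 3-D confocal images were scored. Giant puncta were defined as ≥1 μm.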

Salmonella typhimurium [3] = test: Antimicrobial activity against Salmonella enterica serovar Typhimurium ATCC 14028 infected in mouse RAW264.7 cells assessed as inhibition of intracellular bacterial growth at 1 uM after 4 hrs; format: functional, organism-based, Salmonella enterica subsp. enterica serovar Typhimurium; summary of the method: as §1
Salmonella typhimurium [4] = test: Antimicrobial activity against Salmonella enterica serovar Typhimurium ATCC 14028 infected in mouse RAW264.7 cells assessed as inhibition of intracellular bacterial growth at 1 uM after 8 hrs; format: functional, Salmonella enterica subsp. enterica serovar Typhimurium; design: scale not given: the % may be the effect or the level left; summary of the method: as §1
Salmonella typhimurium [5] = test: Antimicrobial activity against Salmonella enterica serovar Typhimurium ATCC 14028 infected in mouse RAW264.7 cells assessed as inhibition of intracellular bacterial growth after 8 hrs; format: functional, organism-based, Salmonella enterica subsp. enterica serovar Typhimurium; conditions: ATCC 14028, RAW264.7, 8 h; summary of the method: as §1
RAW264.7 [6] = test: Cytotoxicity against Salmonella enterica serovar Typhimurium ATCC 14028 infected in mouse RAW264.7 cells assessed as cell viability at 1 uM after 24 hrs by MTT assay; format: cell-based; conditions: raw264.7, 24 h
Salmonella typhimurium [7] = test: Antimicrobial activity against Salmonella enterica serovar Typhimurium ATCC 14028 infected in mouse J774.1 cells; format: functional, organism-based; conditions: Salmonella enterica subsp. enterica serovar Typhimurium
Summary of the method: (§3)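 Macrophages were seeded at 5.0 × 10^5 cells/well for 12–16 h; THP-1 cells were first differentiated with 20 nM TPA for 48 h. Bacteria were subcultured 3 h in LB and added at MOI 25 for 30 min. Cells then received 100 μg/ml gentamicin for 1 h and were washed. Treatment was in medium with 10% FBS and 10 μg/ml gentamicin. Survivors were released with 0.1% Triton X-100 and counted as CFU on LB agar after 16 h at 37°C.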

Salmonella typhimurium [8] = test: Antimicrobial activity against Salmonella enterica serovar Typhimurium ATCC 14028 infected in human TPA-differentiated THP1 cells; format: functional, organism-based; conditions: Salmonella enterica subsp. enterica serovar Typhimurium, THP-1; summary of the method: as §3
Salmonella typhimurium [9] = test: Antimicrobial activity against Salmonella enterica serovar Typhimurium ATCC 14028 at 1 to 5 uM after 480 mins; format: functional, organism-based; conditions: Salmonella enterica subsp. enterica serovar Typhimurium
Salmonella typhimurium [10] = test: Antimicrobial activity against Salmonella enterica serovar Typhimurium ATCC 14028 infected in mouse RAW264.7 cells assessed as reduction of bacterial count at 1 uM pretreated 30 mins before infection measured after 1 hr; format: functional, organism-based; conditions: Salmonella enterica subsp. enterica serovar Typhimurium
Summary of the method: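 Bacteria were pre-exposed to vehicle (DMSO) or 1 μM drug in culture medium for 30 min. They were then used to infect RAW264.7 cells at MOI 25 for 30 min, followed by 100 μg/ml gentamicin for 1 h and PBS washes. Intracellular bacteria were counted as CFU 1 h later after Triton X-100 lysis.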

Salmonella typhimurium [11] = test: Antimicrobial activity against Salmonella enterica serovar Typhimurium ATCC 14028 infected in mouse RAW264.7 cells assessed as inhibition of intracellular bacterial growth at 1 uM after 4 hrs in presence of vacuolar ATPase inhibitor bafilomycin A1; format: functional, organism-based; conditions: Salmonella enterica subsp. enterica serovar Typhimurium; summary of the method: as §3
Salmonella typhimurium [12] = test: Antimicrobial activity against Salmonella enterica serovar Typhimurium ATCC 14028 infected in mouse RAW264.7 cells assessed as inhibition of intracellular bacterial growth at 1 uM after 8 to 24 hrs in presence of gentamicin; format: functional, organism-based; conditions: Salmonella enterica subsp. enterica serovar Typhimurium; summary of the method: as §3
Salmonella typhimurium [13] = test: Antimicrobial activity against Salmonella enterica serovar Typhimurium ATCC 14028 infected in mouse RAW264.7 cells transfected with shRNA assessed as reduction of Beclin-1 expression at 1 uM after 2 hrs by immunoblotting relative to control; format: functional, Salmonella enterica subsp. enterica serovar Typhimurium; design: scale not given: the % may be the effect or the level left
Summary of the method: (§4)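 Beclin-1 or Atg7 shRNA plasmids, with GFP shRNA as control, were nucleofected into RAW264.7 cells (2 × 10^6 cells, 2 μg DNA). Stable clones were selected with 2 μg/ml puromycin and kept in 1 μg/ml. Knockdown was measured by immunoblotting.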

Salmonella typhimurium [14] = test: Antimicrobial activity against Salmonella enterica serovar Typhimurium ATCC 14028 infected in mouse RAW264.7 cells transfected with shRNA assessed as reduction of Atg7 expression at 1 uM after 2 hrs by immunoblotting relative to control; format: functional, Salmonella enterica subsp. enterica serovar Typhimurium; design: scale not given: the % may be the effect or the level left; summary of the method: as §4
[15] = target: RAC-alpha serine/threonine-protein kinase (Mus musculus) (UniProt P31750); test: Inhibition of Akt phosphorylation in mouse RAW264.7 cells infected with Salmonella enterica serovar Typhimurium ATCC 14028 assessed as decrease of p-473Ser-Akt level after 8 hrs by Western blotting; format: cell-based
Chain of RAC-alpha serine/threonine-protein kinase (Mus musculus) (P31750 whole entry): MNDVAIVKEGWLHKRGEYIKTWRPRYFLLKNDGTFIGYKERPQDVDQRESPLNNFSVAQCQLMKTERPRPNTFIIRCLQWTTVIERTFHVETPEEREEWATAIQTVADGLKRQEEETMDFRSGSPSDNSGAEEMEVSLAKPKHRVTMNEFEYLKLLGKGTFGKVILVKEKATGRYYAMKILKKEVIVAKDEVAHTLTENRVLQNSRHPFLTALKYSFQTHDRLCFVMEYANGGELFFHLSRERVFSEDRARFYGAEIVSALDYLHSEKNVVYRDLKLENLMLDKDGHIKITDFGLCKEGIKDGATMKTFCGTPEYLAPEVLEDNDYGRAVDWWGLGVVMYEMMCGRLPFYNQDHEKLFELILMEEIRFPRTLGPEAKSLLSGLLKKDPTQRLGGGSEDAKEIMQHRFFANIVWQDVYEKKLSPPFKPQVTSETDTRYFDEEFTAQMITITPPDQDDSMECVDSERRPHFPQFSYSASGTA
Summary of the method: (§5)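 Infected RAW264.7 cells were treated for 8 h and then lysed in M-PER on ice. Lysates (25 μg/lane) were run on SDS gels and transferred to nitrocellulose. Membranes were blocked with 3% skim milk in TBS, incubated with primary antibody for 12 h at 4°C and then HRP secondary, and detected by enhanced chemiluminescence.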

[16] = target: RAC-alpha serine/threonine-protein kinase (Mus musculus) (UniProt P31750); test: Inhibition of Akt phosphorylation in mouse RAW264.7 cells infected with Salmonella enterica serovar Typhimurium ATCC 14028 assessed as decrease of p-308Thr-Akt level after 8 hrs by Western blotting; format: cell-based; summary of the method: as §5
[17] = target: RAC-alpha serine/threonine-protein kinase (Mus musculus) (UniProt P31750); test: Inhibition of Akt phosphorylation in mouse RAW264.7 cells infected with Salmonella enterica serovar Typhimurium ATCC 14028 assessed as decrease of phosphorylated GSK3-beta level at 1 uM after 8 hrs by Western blotting; format: cell-based; summary of the method: as §5
Salmonella typhimurium [18] = test: Antimicrobial activity against Salmonella enterica serovar Typhimurium ATCC 14028 infected in mouse RAW264.7 cells transfected with HA-tagged CA-Akt1 assessed as inhibition of intracellular bacterial survival at 1 uM after 2 hrs; format: functional, organism-based; conditions: Salmonella enterica subsp. enterica serovar Typhimurium; summary of the method: as §3
Salmonella typhimurium [19] = test: Antimicrobial activity against Salmonella enterica serovar Typhimurium ATCC 14028 infected in mouse RAW264.7 cells transfected with HA-tagged CA-Akt1 assessed as inhibition of intracellular bacterial survival at 1 uM after 8 hrs; format: functional, organism-based; conditions: Salmonella enterica subsp. enterica serovar Typhimurium; summary of the method: as §3
Salmonella typhimurium [20] = test: Antimicrobial activity against Salmonella enterica serovar Typhimurium ATCC 14028 infected in BALB/c mouse assessed as reduction of liver bacterial load at 2.5 mg/kg, administered intragastrically after 24 hrs of post infection qd for 4 days measured on day 5 relative to control; format: functional, Salmonella enterica subsp. enterica serovar Typhimurium; design: scale not given: the % may be the effect or the level left; conditions: route intragastric
Summary of the method: (§6)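 Female BALB/c mice, 8–10 weeks old, were infected by intragastric gavage with an overnight culture at 10^5 organisms in 0.1 ml PBS (50% lethal dose). Starting 24 h post-infection, drug in 0.5% methylcellulose–0.1% Tween 80 in water was given by gavage once daily for 4 days at 1, 2.5 or 5 mg/kg, 7–9 mice per group. On day 5 post-infection, liver and spleen were homogenized in 10 ml cold PBS and plated on LB agar to count CFU.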

Salmonella typhimurium [21] = test: Antimicrobial activity against Salmonella enterica serovar Typhimurium ATCC 14028 infected in BALB/c mouse assessed as reduction of liver bacterial load at 5 mg/kg, administered intragastrically after 24 hrs of post infection qd for 4 days measured on day 5 relative to control; format: functional, Salmonella enterica subsp. enterica serovar Typhimurium; design: scale not given: the % may be the effect or the level left; conditions: route intragastric; summary of the method: as §6
Salmonella typhimurium [22] = test: Antimicrobial activity against Salmonella enterica serovar Typhimurium ATCC 14028 infected in BALB/c mouse assessed as reduction of spleen bacterial load at 2.5 mg/kg, administered intragastrically after 24 hrs of post infection qd for 4 days measured on day 5 relative to control; format: functional, Salmonella enterica subsp. enterica serovar Typhimurium; design: scale not given: the % may be the effect or the level left; conditions: route intragastric; summary of the method: as §6
Salmonella typhimurium [23] = test: Antimicrobial activity against Salmonella enterica serovar Typhimurium ATCC 14028 infected in BALB/c mouse assessed as reduction of spleen bacterial load at 5 mg/kg, administered intragastrically after 24 hrs of post infection qd for 4 days measured on day 5 relative to control; format: functional, Salmonella enterica subsp. enterica serovar Typhimurium; design: scale not given: the % may be the effect or the level left; conditions: route intragastric; summary of the method: as §6
RAW264.7 [24] = test: Induction of autophagy in mouse RAW264.7 cells assessed as increase of LC3 punctum formation at 1 uM by immunofluorescence microscopic analysis; format: functional, cell-based; summary of the method: as §2
RAW264.7 [25] = test: Induction of autophagy in mouse RAW264.7 cells assessed as LC3-positive puncta with diameter greater than 1 uM in cytoplasm at 1 uM by immunofluorescence microscopic analysis; format: functional, cell-based; summary of the method: as §2
RAW264.7 [26] = test: Cytotoxicity against mouse RAW264.7 cells assessed as cell viability at 1 uM after 24 hrs by MTT assay; format: cell-based; conditions: raw264.7, 24 h
RAW264.7 [27] = test: Cytotoxicity against mouse RAW264.7 cells assessed as cell viability after 24 hrs by MTT assay; format: cell-based; conditions: RAW264.7, 24 h
Salmonella typhimurium [28] = test: Antimicrobial activity against Salmonella enterica serovar Typhimurium ATCC 14028 infected in mouse RAW264.7 cells assessed as colocalization of organism with autophagosomes at 1 uM after 1 hr by immunofluorescence microscopic analysis relative to control; format: functional, Salmonella enterica subsp. enterica serovar Typhimurium; summary of the method: as §2
Salmonella typhimurium [29] = test: Antimicrobial activity against Salmonella enterica serovar Typhimurium ATCC 14028 infected in BALB/c mouse assessed as increase of host survival days at 2.5 mg/kg, po administered after 24 hrs of post infection qd relative to control

NCC(=O)Nc1ccc(-n2nc(C(F)(F)F)cc2-c2ccc3c(ccc4ccccc43)c2)cc1 [AR-12]
Activity (Salmonella typhimurium [1]): 25% | Activity (Salmonella typhimurium [2]): 82% | Activity (Salmonella typhimurium [3]): Active | Activity (Salmonella typhimurium [4]): 90% | IC50 (Salmonella typhimurium [5]): 200 nM | Activity (RAW264.7 [6]): Non-toxic | Activity (Salmonella typhimurium [7]): Active | Activity (Salmonella typhimurium [8]): Active | Activity (Salmonella typhimurium [9]): inactive | Activity (Salmonella typhimurium [10]): inactive | Activity (Salmonella typhimurium [11]): Active | Activity (Salmonella typhimurium [12]): Active | Activity (Salmonella typhimurium [13]): 83% | Activity (Salmonella typhimurium [14]): 43% | inhibition [15]: Dose-dependent effect | inhibition [16]: Dose-dependent effect | inhibition [17]: Active | Activity (Salmonella typhimurium [18]): Active | Activity (Salmonella typhimurium [19]): inactive | Activity (Salmonella typhimurium [20]): 99% | Activity (Salmonella typhimurium [21]): 96% | Activity (Salmonella typhimurium [22]): 98% | Activity (Salmonella typhimurium [23]): 90% | Activity (RAW264.7 [24]): Active | Activity (RAW264.7 [25]): Active | Activity (RAW264.7 [26]): Non-toxic | IC50 (RAW264.7 [27]): > 10000 nM | Activity (Salmonella typhimurium [28]): 21.2% | Survival (Salmonella typhimurium [29]): 8.1 days
